The term IC50 denotes the midpoint of a concentration-inhibition curve. A high value points to a need for much substance.

Chain of RNA-directed RNA polymerase (O39930 whole entry): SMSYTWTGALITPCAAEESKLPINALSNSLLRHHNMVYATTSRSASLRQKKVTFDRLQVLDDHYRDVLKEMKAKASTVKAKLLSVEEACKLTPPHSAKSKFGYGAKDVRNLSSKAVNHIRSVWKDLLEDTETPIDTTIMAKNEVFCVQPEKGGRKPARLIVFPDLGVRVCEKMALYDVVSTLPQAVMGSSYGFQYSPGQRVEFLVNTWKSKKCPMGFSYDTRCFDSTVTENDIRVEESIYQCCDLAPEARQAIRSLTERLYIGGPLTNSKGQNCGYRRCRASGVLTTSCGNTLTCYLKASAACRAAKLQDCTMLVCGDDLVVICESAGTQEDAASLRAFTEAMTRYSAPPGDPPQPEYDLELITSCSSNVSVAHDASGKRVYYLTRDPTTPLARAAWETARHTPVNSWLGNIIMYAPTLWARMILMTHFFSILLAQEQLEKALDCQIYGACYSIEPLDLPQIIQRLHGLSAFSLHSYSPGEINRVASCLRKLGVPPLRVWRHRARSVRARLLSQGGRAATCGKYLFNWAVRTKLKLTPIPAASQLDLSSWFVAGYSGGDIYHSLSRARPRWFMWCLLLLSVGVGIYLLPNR

The experiment has as its target RNA-directed RNA polymerase (Hepacivirus hominis, UniProt O39930). The experiment is described as follows: Inhibitory concentration against NS5B HCV polymerase using [alpha-32P]UTP as radioligand (30 degree C for 2 h, at pH 7.5 with Tris-HCl buffer). The essentials: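 Recombinant HCV RdRp (1 nM) in 20 mM Tris-HCl pH 7.5, 5 mM MgCl2, 1 mM DTT, 1 mM EDTA, RNase inhibitor, 50 µg/mL actinomycin D, 10 µg/mL RNA template, 0.5 mM ATP/CTP/GTP, [α-32P]UTP, limiting nucleotide 10 µM. 30 °C, 2 h; proteinase K stop, extraction, urea-PAGE, phosphorimaging. IC50s rescaled by a reference inhibitor's measured/literature IC50 ratio.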
`O=C(O)C(=O)/C=C(\O)c1cccc(OCc2ccc(-c3ccccc3)cc2)c1` returned an IC50 of 50 µM.

For `O=C(O)C(=O)/C=C(\O)c1cccn1Cc1ccc(O)cc1`, the IC50 turned out to be 13 µM. As for `O=C(O)C(=O)/C=C(\O)c1cc(O)cc(OCc2ccccc2)c1`, the figure is 1.4 µM. As to `O=C(O)C(=O)/C=C(\O)c1ccc(-c2ccc(F)c(Cl)c2)o1`, the IC50 stood at 41 µM. As for `O=C(O)C(=O)/C=C(\O)c1cccc(Oc2ccccc2)c1`, the figure is 19 µM.

In turn, `Cc1ccc(/C(O)=C/C(=O)C(=O)O)o1` gave a 50% inhibitory concentration (IC50) of 58 µM. The result for `N#Cc1cc(Cl)c(Cl)cc1COc1cccc(/C(O)=C/C(=O)C(=O)O)c1` reads 0.056 µM; that for `Cn1cc(C(=O)c2ccc(F)cc2)cc1/C=C/C(O)=C/C(=O)C(=O)O`, 16 µM. The result for `Cc1ccc(/C(O)=C/C(=O)C(=O)O)c(C)c1` reads 2 µM; that for `O=C(O)C(=O)/C=C(\O)c1cc2c(s1)-c1cc(F)ccc1OC2`, 27 µM; that for `O=C(O)C(=O)/C=C(\O)c1cccn1Cc1ccc(F)cc1`, 93 µM.

Regarding `O=C(O)C(=O)/C=C(\O)c1cccn1Cc1ccccc1Cl`, the IC50 worked out at 24 µM.

`Cc1cc(/C(O)=C/C(=O)C(=O)O)c(C)o1`: the IC50 was found to be 14 µM. As for `O=C(O)C(=O)/C=C(\O)c1cccc(Cc2cc(Br)cc(Br)c2)c1`, the figure is 32 µM. As for `O=C(O)C(=O)/C=C(\O)c1cccc(OCc2ccccc2)c1`, the 50% inhibitory concentration (IC50) worked out at 8 µM. As for `O=C(O)C(=O)/C=C(\O)c1ccc(Cc2cccc(F)c2)s1`, the figure is 74 µM; as for `O=C(O)C(=O)/C=C(O)/C=C/c1cccn1Cc1cccc(F)c1`, 18 µM; as for `O=C(O)C(=O)/C=C(\O)c1sccc1Cc1cccc(F)c1`, 9.9 µM. The molecule `O=C(O)C(=O)/C=C(\O)c1cccn1Cc1ccc2ccccc2c1` returned an IC50 of 13 µM. The result for `COc1cccc(Cn2cccc2/C(O)=C/C(=O)C(=O)O)c1` reads 7.6 µM; that for `O=C(O)C(=O)/C=C(\O)c1ccccc1`, 5.6 µM; that for `O=C(O)C(=O)/C=C(\O)c1ccc(Cc2cccc(Cl)c2)s1`, 82 µM.

As for `O=C(O)C(=O)/C=C(\O)c1ccc(Cc2ccc(F)cc2)s1`, the IC50 was determined as 65 µM. Molecule `O=C(O)C(=O)/C=C(\O)c1cccn1Cc1c(F)cccc1F` came in with an IC50 of 7.4 µM.

As to `O=C(O)C(=O)/C=C(\O)c1cccc(-c2ccccc2)c1`, the IC50 stood at 28 µM. As for `O=C(O)C(=O)/C=C(\O)c1cccc(OCc2cccc3ccccc23)c1`, the figure is 0.67 µM.

The molecule `O=C(O)C(=O)/C=C(\O)c1cccc(NS(=O)(=O)c2cc(Cl)c(Cl)cc2Cl)c1` showed an IC50 of 0.049 µM.

`O=C(O)C(=O)/C=C(\O)c1cccc(OCc2ccsc2C(=O)O)c1` yielded an IC50 of 0.95 µM. The result for `O=C(O)C(=O)/C=C(\O)c1ccccc1Cc1ccc(F)cc1` reads 8.3 µM; that for `O=C(O)C(=O)/C=C(\O)c1ccsc1Cc1cccc(F)c1`, 80 µM; that for `O=C(O)C(=O)/C=C(\O)c1ccsc1`, 4 µM.

Molecule `O=C(O)C(=O)/C=C(\O)c1cccc(NCc2ccccc2)c1` returned an IC50 of 17 µM.

As for `O=C(O)C(=O)/C=C(\O)c1ccsc1Cc1ccc(F)cc1`, the IC50 is 18 µM. `O=C(O)C(=O)/C=C(\O)c1ccccc1OCc1ccccc1`: the IC50 amounted to 44 µM. The result for `O=C(O)C(=O)/C=C(\O)c1ccsc1Sc1cccc(Cl)c1` reads 7.5 µM; that for `N#CCCCCn1cccc1/C(O)=C/C(=O)C(=O)O`, 13 µM; that for `N#Cc1cccc(Cl)c1COc1cc(O)cc(/C(O)=C/C(=O)C(=O)O)c1`, 0.1 µM. The result for `O=C(O)C(=O)/C=C(\O)c1ccc(N2CCCCC2)s1` reads 8.2 µM; that for `O=C(O)C(=O)/C=C(\O)c1cccc(OCc2cccc(Oc3ccccc3)c2)c1`, 50 µM; that for `O=C(O)C(=O)/C=C(\O)c1ccco1`, 50 µM. As for `O=C(O)C(=O)/C=C(\O)c1cnc2cc(Cl)ccc2c1O`, the figure is 26 µM; as for `O=C(O)C(=O)/C=C(\O)c1cccc(NC(=O)C(=O)O)c1`, 19 µM.

`Cc1ccccc1Cn1cccc1/C=C/C(O)=C/C(=O)C(=O)O` showed an IC50 of 18 µM. As for `N#CCCCOc1ccc(O)cc1/C(O)=C/C(=O)C(=O)O`, the figure is 0.11 µM; as for `Cc1cccc(/C(O)=C/C(=O)C(=O)O)c1`, 12 µM.

For `N#Cc1ccccc1Cn1cccc1/C(O)=C/C(=O)C(=O)O`, the IC50 is 6.3 µM. With `N#CCCCOc1ccccc1/C(O)=C/C(=O)C(=O)O`, the IC50 is 0.38 µM. For `O=C(O)C(=O)/C=C(\O)c1cccc(NS(=O)(=O)c2cc(Cl)cc(Cl)c2)c1`, the IC50 is 0.14 µM. Molecule `O=C(O)C(=O)/C=C(\O)c1cc(I)cn1Cc1ccc(F)cc1` yielded an IC50 of 18 µM. As for `O=C(O)C(=O)/C=C(\O)c1cccc(N2CCCC2)c1`, the figure is 84 µM; as for `O=C(O)C(=O)/C=C(\O)c1cccn1Cc1ccccc1`, 29 µM. The result for `Cc1cc(C)c(/C(O)=C/C(=O)C(=O)O)s1` reads 8.2 µM.

As to `O=C(O)C(=O)/C=C(\O)c1ccc(Cc2ccccc2)s1`, the IC50 came to 68 µM. As for `Cc1sc(-c2ccccc2)cc1/C(O)=C/C(=O)C(=O)O`, the figure is 167 µM; as for `O=C(O)C(=O)/C=C(\O)c1cccc(O)c1`, 1 µM.

Regarding `COc1cccc(/C(O)=C/C(=O)C(=O)O)c1`, the IC50 turned out to be 40 µM. The molecule `O=C(O)C(=O)/C=C(\O)C12C[C@H]3C[C@@H](C1)C[C@@H](C2)C3` displayed an IC50 of 6.7 µM.

`N#Cc1cccc(Cn2ccc(/C(O)=C/C(=O)C(=O)O)c2)c1`: the IC50 is 4.6 µM. As for `COc1ccc(Cn2cccc2/C=C/C(O)=C/C(=O)C(=O)O)cc1`, the figure is 16 µM; as for `CCCCS(=O)(=O)N1CCCC(Cc2ccc(Cl)cc2)(/C(O)=C/C(=O)C(=O)O)C1` (stereo unspecified), 81.4 µM; as for `Cc1ccc(Cn2cccc2/C=C/C(O)=C/C(=O)C(=O)O)cc1`, 28 µM.

Consider `Cn1cc(/C(O)=C/C(=O)C(=O)O)cc1Cc1cccc(F)c1`, for which the IC50 is 21 µM.

`Cc1coc(C)c1/C(O)=C/C(=O)C(=O)O` yielded an IC50 of 48 µM. In turn, `O=C(O)C(=O)/C=C(O)/C=C/c1c[nH]c2ccc(Cl)cc12` came in with an IC50 of 18 µM. As for `O=C(O)C(=O)/C=C(\O)c1cccc(OCc2cc(-c3ccccc3)on2)c1`, the figure is 6 µM. As for `O=C(O)C(=O)/C=C(\O)c1cccn1Cc1cccc(F)c1`, the figure is 30 µM.

Source of the values: ChEMBL document CHEMBL1140440, “Simple but highly effective three-dimensional chemical-feature-based pharmacophore model for diketo acid derivatives as hepatitis C virus RNA-dependent RNA polymerase inhibitors” (J Med Chem, 2005).
